This note sets out measurements from PMC7184531 (Heliyon, 2020).

Data set [1] concerns α-Glucosidase from Saccharomyces cerevisiae. Nature of the data set: α-Glucosidase inhibitory assay. It counts as biochemical. As to conditions: for IC50: read-out: α-glucosidase inhibition (IC50).
The test system of data set [2] is 3T3-L1 cells. As to the kind of experiment: Cytotoxicity analysis. In kind it is cell-based. Particulars: for % cell viability: MTT assay, 72 h. In a few lines: (§1)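 3T3-L1 cells grown in high-glucose DMEM with 10% FBS and 2 mM glutamine at 37 °C, 5% CO2. Seeded at 1 × 10^4 cells per well with 30 nM insulin in detection medium for 24–48 h. Test compound at 0.01–1000 μg/mL for 72 h. Then MTT (0.5 mg/mL in phosphate buffer) for 4 h, DMSO solubilisation, A570. % viability reported as mean of triplicates ± SD.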

Data set [3] deals with 3T3-L1 cells. Nature of the data set: Glucose consumption assay in 3T3-L1 cells. In kind it is cell-based. As to conditions: Mus musculus.
The nature of the next data set: Cytotoxicity analysis. Particulars: mouse, 3T3-L1 cells. It counts as cell-based. In a few lines: as §1
Where [4] appears, read: 3T3-L1, read-out: glucose consumption (IC50, μM).

Where two headings read alike, the source gives them in different places.

As a reminder, the % inhibition is the share of the control response that was lost under treatment. Turning to `C[C@H]1O[C@H](O[C@H]2[C@H](O)[C@@H](O)[C@@H](O[C@H]3[C@H](O)[C@@H](O)C(O)O[C@@H]3CO)O[C@@H]2CO)[C@H](O)[C@@H](O)[C@@H]1N[C@H]1C=C(CO)[C@@H](O)[C@H](O)[C@H]1O` (stereo partly drawn) [Acarbose, reference compound], the “% inhibition at 200 μg/mL (α-glucosidase)” value in data set [1] (final concentration of 200 μg/mL) is 98.9%.
Regarding cowanol [Compound 7], the IC50 in data set [1] came to 18 µM. In addition, in the data set with 3T3-L1 cells [2], the “% cell viability” value was determined as 100.9%.
The term viability denotes a read-out of living cells in per cent, often relative to untreated cells. `CN(C)C(=N)N=C(N)N` [Metformin, reference compound]: the IC50 with 3T3-L1 cells [3] (setting [4]) came to 45.4 µM; with 3T3-L1 cells [3] (3T3-L1, read-out: glucose consumption (IC50, μg/mL)), 6.3 µg/mL. In addition, the viability at 72 h in “Cytotoxicity analysis” was determined as 99.7%.
As to `COc1ccc2oc3cccc(O)c3c(=O)c2c1` [Compound 4, 1-hydroxyl-7 methoxyxanthone], the IC50 was 23.2 µM in the data set with 3T3-L1 cells [3] (setting [4]) and above 100 µM in data set [1]. Besides, the viability at 72 h in the data set “Cytotoxicity analysis” was 102%.
In the same order, the values of `C[C@H]1C(=O)CC[C@@H]2[C@]1(C)CC[C@H]1[C@@]2(C)CC[C@@]2(C)[C@@H]3CC(C)(C)CC[C@]3(C)CC[C@]12C` [Compound 9, friedelin] are 18.5 µM, above 100 µM and 101%.
Turning to guttiferone I [Compound 2], the IC50 in data set [1] was 13.1 µM. Also, the results for the “toxicity to cells (in words)” value in the data set with 3T3-L1 cells [2] and with 3T3-L1 cells [2] (listed as Guttiferone I) were “without causing toxicity to cells” and “without causing toxic effects”, respectively. For the same compound, the “% cell viability” value with 3T3-L1 cells [2] is listed as 98.7%.
Take `O=c1c2cc(O)ccc2oc2cccc(O)c12` [Compound 3, 1,7-dihydroxyxanthone]: the IC50 in data set [1] was above 100 µM. Further, the viability at 72 h in the data set “Cytotoxicity analysis” turned out to be 105%.
`CC(C)=CCC/C(C)=C/Cc1c(O)cc2oc3c(O)cccc3c(=O)c2c1O` [Compound 5, mangostinone]: the IC50 in the data set on 3T3-L1 cells [3] (setting [4]) was 16 µM; in data set [1], above 100 µM. In “Cytotoxicity analysis”, the viability at 72 h amounted to 93.1%.
